Assay results collected from several papers.
Compare with care: the assays were run in different laboratories.
Target: Vascular endothelial growth factor receptor 1 (FLT1, Homo sapiens, UniProt P17948)

O=C1C=C(Nc2ccc(OCc3cn(Cc4ccc(Cl)c(Cl)c4)nn3)cc2)C(=O)c2ccccc21
inhibition (enzyme activity; inhibitor; radiometric; 10 µM): -38%

CN1CCN(C(=O)c2ccc(NC(=O)Nc3ccc(N(C)c4ccnc(Nc5ccc(CS(C)(=O)=O)cc5)n4)cc3)cc2)CC1
remaining binding (binding; competition with immobilised ligand; 1 µM): 0.4%

CO[C@@H]1[C@H](N(C)C(=O)c2ccccc2)C[C@H]2O[C@]1(C)n1c3ccccc3c3c4c(c5c6ccccc6n2c5c31)C(=O)NC4
inhibition (enzyme activity; inhibitor; 1 µM): 57%

CC(C)S(=O)(=O)c1ccc2nccc(Nc3ccc4sc(C5CCCC5)nc4c3)c2c1
activity vs control (enzyme activity; inhibitor; 1 µM): 107%

C=CC(=O)N1CCC[C@@H](n2nc(-c3ccc(Oc4ccccc4)cc3)c3c(N)ncnc32)C1
inhibition (enzyme activity; inhibitor; 1 µM): 33%

C[C@H]1CC[C@H](n2c3cnccc3c3cnc(Nc4ccc5c(n4)CCN(C(=O)CO)C5)nc32)CC1
remaining binding (cell-free assay; competition with immobilised ligand; 1 µM): 93%

CCCCC(=O)Nc1ccc(-c2ccc3ncn(CCC)c(=O)c3c2)cn1
remaining binding (binding; competition with immobilised ligand; 0.5 µM): 98%

C1=C/COCc2cc(ccc2OCCN2CCCC2)Nc2nccc(n2)-c2cccc(c2)COC/1
remaining binding (binding; 0.1 µM): 64%
